Source: PMC3689924 (Pharmacology, 2012)
Where “and” joins values, the source holds several entries; their conditions need not be identical. Equal values may be shown once. Entries after “also recorded” stand apart in the source; their conditions may differ. Read-outs that look alike come from different tables or passages of the source.

Key:
[1] = assay type: in vivo, human; settings: for t½: terminal elimination
Procedure, shortened: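 Healthy males (n=5 per dose group). Vehicle stock of 20% ethanol/80% propylene glycol, diluted to 0.6 mg/ml in 5% dextrose, infused i.v. at 375 ml/h to target dose. Heparinised blood taken pre-dose, at 25/50/75% and end of infusion, then to 1440 min. Plasma methanol-precipitated, C18 HPLC-MS, calibration 0.005–5 μg/ml, LLOQ 5 ng/ml. Cmax observed; AUC0-n, Vss, CL, t½ calculated.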

[2] = Safety and tolerability of single i.v. doses of TQD in healthy volunteers; assay type: in vivo, human
Procedure, shortened: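 15 healthy males were given single i.v. infusions at 4, 6 or 8 mg/kg and kept on the ward under continuous observation until 24 h after infusion end. Blood pressure, heart rate and ECG were recorded repeatedly over the first 24 h. Monitoring included clinical chemistry, coagulation, haematology and adverse events. Physical examination, vital signs, AE check, and blood and urine analysis were repeated within one week.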

Pgp [3] = settings: at low concentrations; cited from earlier work
[4] = system: breast cancer resistance protein (BCRP); settings: at low concentrations; cited from earlier work
Pgp [5] = settings: 2 mg/kg dose; cited from earlier work
Pgp at the human BBB = settings: cited from earlier work
[6] = assay type: in vitro ADME, human; settings: for TQD concentration in plasma after storage: mean±SD of four determinations
Procedure, shortened: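 Plasma was spiked at 0.1, 0.5 and 2.0 μg/ml and split into 16 aliquots per level. Four aliquots were analysed by HPLC at once as the baseline. The rest were stored 24 h, 1 month or 3 months at RT, 4°C, −20°C or −80°C, then quantified. Results are given as mean of four determinations and percent of baseline; stability criterion was 95%.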

[7] = 4 mg/kg BW i.v. infusion, individual subjects 1-5
[8] = 6 mg/kg BW i.v. infusion, individual subjects 6-10
[9] = 8 mg/kg BW i.v. infusion, individual subjects 11-15
[10] = single i.v. doses up to 8 mg/kg BW

SMILES: COc1cc2c(cc1OC)CN(CCc1ccc(NC(=O)c3cc(OC)c(OC)cc3NC(=O)c3cnc4ccccc4c3)cc1)CC2 [TQD, tariquidar]
- CL [1, 7]: 11.29 L/h and 7.39 L/h and 9.22 L/h and 10.11 L/h
- Vss [1, 7]: 530 L and 571 L and 384 L and 445 L
- tmax [1, 7]: 1.38 h and 1.45 h and 1.55 h and 1.40 h
- t½ [1, 7]: 33 h and 55 h and 30 h and 31 h
- CL [1, 8]: 13.99 L/h and 15.15 L/h and 13.53 L/h and 11.35 L/h
- Vss [1, 8]: 645 L and 509 L and 680 L and 312 L and 559 L
- tmax [1, 8]: 2.45 h and 1.83 h and 2.23 h
- t½ [1, 8]: 34 h and 26 h and 33 h and 16 h and 35 h
- CL [1, 9]: 15.41 L/h and 16.21 L/h and 20.85 L/h and 22.15 L/h
- Vss [1, 9]: 521 L and 667 L and 380 L and 616 L
- tmax [1, 9]: 2.42 h and 2.28 h and 2.70 h and 2.26 h
- Cmax ([1]; 8 mg/kg BW i.v. infusion, individual subjects 11-15, plasma): 1920 ng/mL and 1050 ng/mL and 1870 ng/mL and 1660 ng/mL
- t½ [1, 9]: 21 h and 25 h and 30 h and 14 h
- concentration of possible metabolites in plasma samples ([1]; all plasma samples, 4-8 mg/kg i.v.): below the detection limit; also recorded: could not detect any metabolites
- dose dependency of plasma exposure AUC0-n ([1]; dose range from 2 to 8 mg/kg i.v.): largely increase linearly
- cases of metallic taste in the mouth ([2]; 15 subjects, 4-8 mg/kg i.v.): five cases
- heart rate, blood pressure and ECG ([2]; during and after TQD administration): did not significantly change
- dose limiting toxicities ([2]; single i.v. doses 4, 6, 8 mg/kg): No dose limiting toxicities
- serious or severe AEs [2, 10]: no serious or severe AEs
- tolerability [2, 10]: generally well tolerated
- blood chemistries, complete blood count and coagulation ([2]; whole study period): No subject had any significant change
- transport by Pgp (Pgp [3]): transported
- transport by breast cancer resistance protein (BCRP) [4]: transported
- inhibition of Pgp-mediated rhodamine 123 efflux from CD56-positive lymphocytes (Pgp [5]): fully inhibit
- increase in (R)-[11C]verapamil brain distribution (Pgp at the human BBB; 8 mg/kg TQD dose, healthy subjects, PET): 3 fold
- inhibition of Pgp at the human BBB (Pgp at the human BBB; 8 mg/kg TQD dose, plateau in concentration-response curve): complete inhibition
- EC50 (Pgp at the human BBB; read-out: half-maximum effect concentration (EC50) for functional inhibition of Pgp at the human BBB): 669 nM
- percent of baseline ([6]; 0.1 μg/ml, 4°C, 1 month): 7.2%
- TQD concentration in plasma after storage ([6]; 0.1 μg/ml, 4°C, 1 month): 0.007 ± 0.001 µg/mL
- percent of baseline ([6]; 0.1 μg/ml, 4°C, 3 months): 3.1%
- TQD concentration in plasma after storage ([6]; 0.1 μg/ml, 4°C, 3 months): 0.003 ± 0.000 µg/mL
- percent of baseline ([6]; 0.1 μg/ml, 4°C, 24 h): 99%
- TQD concentration in plasma after storage ([6]; 0.1 μg/ml, 4°C, 24 h): 0.099 ± 0.003 µg/mL
- percent of baseline ([6]; 0.1 μg/ml, RT, 1 month): 8.6%
- TQD concentration in plasma after storage ([6]; 0.1 μg/ml, RT, 1 month): 0.008 ± 0.000 µg/mL
- percent of baseline ([6]; 0.1 μg/ml, RT, 3 months): 3.0%
- TQD concentration in plasma after storage ([6]; 0.1 μg/ml, RT, 3 months): 0.003 ± 0.000 µg/mL
- percent of baseline ([6]; 0.1 μg/ml, RT, 24 h): 100%
- TQD concentration in plasma after storage ([6]; 0.1 μg/ml, RT, 24 h): 0.10 ± 0.004 µg/mL
- percent of baseline ([6]; 0.1 μg/ml, −20°C, 1 month): 73.9%
- TQD concentration in plasma after storage ([6]; 0.1 μg/ml, −20°C, 1 month): 0.073 ± 0.005 µg/mL
- percent of baseline ([6]; 0.1 μg/ml, −20°C, 3 months): 40.8%
- TQD concentration in plasma after storage ([6]; 0.1 μg/ml, −20°C, 3 months): 0.041 ± 0.004 µg/mL
- percent of baseline ([6]; 0.1 μg/ml, −20°C, 24 h): 100%
- TQD concentration in plasma after storage ([6]; 0.1 μg/ml, −20°C, 24 h): 0.10 ± 0.002 µg/mL
- percent of baseline ([6]; 0.1 μg/ml, −80°C, 1 month): 78.1%
- TQD concentration in plasma after storage ([6]; 0.1 μg/ml, −80°C, 1 month): 0.078 ± 0.006 µg/mL
- percent of baseline ([6]; 0.1 μg/ml, −80°C, 3 months): 69.1%
- TQD concentration in plasma after storage ([6]; 0.1 μg/ml, −80°C, 3 months): 0.069 ± 0.005 µg/mL
- percent of baseline ([6]; 0.1 μg/ml, −80°C, 24 h): 98%
- TQD concentration in plasma after storage ([6]; 0.1 μg/ml, −80°C, 24 h): 0.098 ± 0.003 µg/mL
- percent of baseline ([6]; 0.5 μg/ml, 4°C, 1 month): 11.2%
- TQD concentration in plasma after storage ([6]; 0.5 μg/ml, 4°C, 1 month): 0.056 ± 0.003 µg/mL
- percent of baseline ([6]; 0.5 μg/ml, 4°C, 3 months): 3.4%
- TQD concentration in plasma after storage ([6]; 0.5 μg/ml, 4°C, 3 months): 0.017 ± 0.001 µg/mL
- percent of baseline ([6]; 0.5 μg/ml, 4°C, 24 h): 102%
- TQD concentration in plasma after storage ([6]; 0.5 μg/ml, 4°C, 24 h): 0.51 ± 0.023 µg/mL
- percent of baseline ([6]; 0.5 μg/ml, RT, 3 months): 1.7%
- TQD concentration in plasma after storage ([6]; 0.5 μg/ml, RT, 3 months): 0.008 ± 0.001 µg/mL
- percent of baseline ([6]; 0.5 μg/ml, RT, 24 h): 98%
- TQD concentration in plasma after storage ([6]; 0.5 μg/ml, RT, 24 h): 0.49 ± 0.033 µg/mL
- percent of baseline ([6]; 0.5 μg/ml, −20°C, 1 month): 77.6%
- TQD concentration in plasma after storage ([6]; 0.5 μg/ml, −20°C, 1 month): 0.38 ± 0.021 µg/mL
- percent of baseline ([6]; 0.5 μg/ml, −20°C, 3 months): 36.4%
- TQD concentration in plasma after storage ([6]; 0.5 μg/ml, −20°C, 3 months): 0.18 ± 0.014 µg/mL
- percent of baseline ([6]; 0.5 μg/ml, −20°C, 24 h): 99%
- TQD concentration in plasma after storage ([6]; 0.5 μg/ml, −20°C, 24 h): 0.49 ± 0.014 µg/mL
- percent of baseline ([6]; 0.5 μg/ml, −80°C, 1 month): 82.3%
- TQD concentration in plasma after storage ([6]; 0.5 μg/ml, −80°C, 1 month): 0.41 ± 0.030 µg/mL
- percent of baseline ([6]; 0.5 μg/ml, −80°C, 3 months): 53.9%
- TQD concentration in plasma after storage ([6]; 0.5 μg/ml, −80°C, 3 months): 0.27 ± 0.023 µg/mL
- percent of baseline ([6]; 0.5 μg/ml, −80°C, 24 h): 100%
- TQD concentration in plasma after storage ([6]; 0.5 μg/ml, −80°C, 24 h): 0.50 ± 0.025 µg/mL
- percent of baseline ([6]; 2.0 μg/ml, 4°C, 1 month): 9.5%
- TQD concentration in plasma after storage ([6]; 2.0 μg/ml, 4°C, 1 month): 0.19 ± 0.004 µg/mL
- percent of baseline ([6]; 2.0 μg/ml, 4°C, 3 months): 5.6%
- TQD concentration in plasma after storage ([6]; 2.0 μg/ml, 4°C, 3 months): 0.11 ± 0.006 µg/mL
- percent of baseline ([6]; 2.0 μg/ml, 4°C, 24 h): 98.5%
- TQD concentration in plasma after storage ([6]; 2.0 μg/ml, 4°C, 24 h): 1.97 ± 0.050 µg/mL
- percent of baseline ([6]; 2.0 μg/ml, RT, 1 month): 9.1%
- TQD concentration in plasma after storage ([6]; 2.0 μg/ml, RT, 1 month): 0.18 ± 0.003 µg/mL
- percent of baseline ([6]; 2.0 μg/ml, RT, 3 months): 2.8%
- TQD concentration in plasma after storage ([6]; 2.0 μg/ml, RT, 3 months): 0.054 ± 0.004 µg/mL
- percent of baseline ([6]; 2.0 μg/ml, RT, 24 h): 101%
- TQD concentration in plasma after storage ([6]; 2.0 μg/ml, RT, 24 h): 2.02 ± 0.081 µg/mL
- percent of baseline ([6]; 2.0 μg/ml, −20°C, 1 month): 75.8%
- TQD concentration in plasma after storage ([6]; 2.0 μg/ml, −20°C, 1 month): 1.51 ± 0.065 µg/mL
- percent of baseline ([6]; 2.0 μg/ml, −20°C, 3 months): 48.3%
- TQD concentration in plasma after storage ([6]; 2.0 μg/ml, −20°C, 3 months): 0.97 ± 0.084 µg/mL
- percent of baseline ([6]; 2.0 μg/ml, −20°C, 24 h): 99%
- TQD concentration in plasma after storage ([6]; 2.0 μg/ml, −20°C, 24 h): 1.98 ± 0.075 µg/mL
- percent of baseline ([6]; 2.0 μg/ml, −80°C, 1 month): 80.6%
- TQD concentration in plasma after storage ([6]; 2.0 μg/ml, −80°C, 1 month): 1.62 ± 0.068 µg/mL
- percent of baseline ([6]; 2.0 μg/ml, −80°C, 3 months): 61.5%
- TQD concentration in plasma after storage ([6]; 2.0 μg/ml, −80°C, 3 months): 1.23 ± 0.056 µg/mL
- percent of baseline ([6]; 2.0 μg/ml, −80°C, 24 h): 100.5%
- TQD concentration in plasma after storage ([6]; 2.0 μg/ml, −80°C, 24 h): 2.01 ± 0.064 µg/mL
- concentration dependency of degradation rate in plasma ([6]; 0.1, 0.5 and 2.0 μg/ml): No concentration dependency
- stability in plasma on storage longer than 24 h ([6]; 1 month, 3 months, even at −80°C): pronounced degradation
- stability in plasma (criterion 95%) ([6]; 24 h at RT, 4°C, −20°C and −80°C): stable
- concentration remaining relative to original values ([6]; one month at −20°C): 74-78%
- concentration remaining relative to original values ([6]; one month at −80°C): 78-82%
- concentration remaining relative to original concentration ([6]; one month of storage at RT or at 4°C): approximately 10%
